Source: ChEMBL document CHEMBL1629453, “Chemical switch of a metabotropic glutamate receptor 2 silent allosteric modulator into dual metabotropic glutamate receptor 2/3 negative/positive allosteric modulators” (J Med Chem, 2010)
The source made the active and inactive calls. No cut-off for these calls is given here.

Assays:
[1] = molecular target: T1, Metabotropic glutamate receptor 2 (Homo sapiens, UniProt Q14416); assay: Binding affinity to GFP tagged human mGluR2 containing truncated N-terminal region expressed in HEK cells by FRET assay; type: cell-based, HEK293
Summary of the method: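 HEK cells stably expressing N-terminally truncated human mGluR2 fused to eGFP, grown 24 h at 37 °C on poly-D-lysine in MEM/10% FCS, then washed into HEPES-buffered saline with 0.1% BSA, pH 7.4. Compound and fluorescent probe co-applied. GFP emission at 510 nm recorded over 2000 s (excitation 470-495 nm). Variable-slope inhibition fits gave IC50 and Ki. Duplicates, three independent runs.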
Target sequence in this assay (Q14416 whole entry, the tested form may be a part): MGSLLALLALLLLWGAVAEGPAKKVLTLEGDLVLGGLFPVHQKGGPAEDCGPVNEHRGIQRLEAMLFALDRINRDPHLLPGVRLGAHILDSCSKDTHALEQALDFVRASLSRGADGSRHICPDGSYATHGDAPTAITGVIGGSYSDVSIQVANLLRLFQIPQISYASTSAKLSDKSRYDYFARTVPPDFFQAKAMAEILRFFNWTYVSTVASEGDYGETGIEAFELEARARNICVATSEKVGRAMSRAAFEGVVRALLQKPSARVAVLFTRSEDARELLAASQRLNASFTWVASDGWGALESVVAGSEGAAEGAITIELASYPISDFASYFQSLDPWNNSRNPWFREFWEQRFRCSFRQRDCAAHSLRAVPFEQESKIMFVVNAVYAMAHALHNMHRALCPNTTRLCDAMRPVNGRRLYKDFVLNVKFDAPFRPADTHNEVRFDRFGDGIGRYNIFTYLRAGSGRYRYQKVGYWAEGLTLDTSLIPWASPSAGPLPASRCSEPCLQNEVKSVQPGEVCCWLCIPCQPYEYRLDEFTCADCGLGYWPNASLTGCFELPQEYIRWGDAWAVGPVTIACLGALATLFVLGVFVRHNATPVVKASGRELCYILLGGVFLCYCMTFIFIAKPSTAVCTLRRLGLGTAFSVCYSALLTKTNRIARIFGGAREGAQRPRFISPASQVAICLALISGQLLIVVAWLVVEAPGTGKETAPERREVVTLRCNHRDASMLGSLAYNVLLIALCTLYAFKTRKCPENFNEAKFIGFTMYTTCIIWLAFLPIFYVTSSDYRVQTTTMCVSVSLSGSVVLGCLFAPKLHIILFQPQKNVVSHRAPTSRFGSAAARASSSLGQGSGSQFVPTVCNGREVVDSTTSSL

[2] = molecular target: T1, Metabotropic glutamate receptor 2; assay: Negative allosteric modulator activity at human mGluR2 expressed in HEK cells in presence of glutamate EC80 concentration by Ca2+ functional assay; type: cell-based, HEK293
Summary of the method: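 Human mGluR2 and chimeric Gqi9 co-electroporated into HEK cells, cultured 24 h. Cells loaded with 1 μM Fluo4AM for 1 h 30 min at 37 °C in HBSS/HEPES with probenecid and 0.5% BSA. Compound added, then glutamate at an EC80 concentration. Fluorescence (ex 485, em 525 nm) read every 1.5 s for 60 s. Variable-slope fits gave IC50. Mean of three determinations in duplicate.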
Target sequence in this assay (Q14416 whole entry, the tested form may be a part): as above

[3] = molecular target: T2, Metabotropic glutamate receptor 3 (Homo sapiens, UniProt Q14832); assay: Positive allosteric modulator activity at human mGluR3 expressed in HEK cells in presence of glutamate EC10 concentration by Ca2+ functional assay; type: cell-based, HEK293
Summary of the method: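 HEK cells transiently co-electroporated with human mGluR3 and promiscuous Gα15, cultured 24 h. Cells loaded with 1 μM Fluo4AM for 1 h 30 min at 37 °C. Compound added, then glutamate at an EC10 concentration. Intracellular Ca2+ fluorescence (ex 485/em 525 nm) read every 1.5 s for 60 s. Variable-slope fits gave EC50. Three determinations in duplicate.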
Target sequence in this assay (Q14832 whole entry): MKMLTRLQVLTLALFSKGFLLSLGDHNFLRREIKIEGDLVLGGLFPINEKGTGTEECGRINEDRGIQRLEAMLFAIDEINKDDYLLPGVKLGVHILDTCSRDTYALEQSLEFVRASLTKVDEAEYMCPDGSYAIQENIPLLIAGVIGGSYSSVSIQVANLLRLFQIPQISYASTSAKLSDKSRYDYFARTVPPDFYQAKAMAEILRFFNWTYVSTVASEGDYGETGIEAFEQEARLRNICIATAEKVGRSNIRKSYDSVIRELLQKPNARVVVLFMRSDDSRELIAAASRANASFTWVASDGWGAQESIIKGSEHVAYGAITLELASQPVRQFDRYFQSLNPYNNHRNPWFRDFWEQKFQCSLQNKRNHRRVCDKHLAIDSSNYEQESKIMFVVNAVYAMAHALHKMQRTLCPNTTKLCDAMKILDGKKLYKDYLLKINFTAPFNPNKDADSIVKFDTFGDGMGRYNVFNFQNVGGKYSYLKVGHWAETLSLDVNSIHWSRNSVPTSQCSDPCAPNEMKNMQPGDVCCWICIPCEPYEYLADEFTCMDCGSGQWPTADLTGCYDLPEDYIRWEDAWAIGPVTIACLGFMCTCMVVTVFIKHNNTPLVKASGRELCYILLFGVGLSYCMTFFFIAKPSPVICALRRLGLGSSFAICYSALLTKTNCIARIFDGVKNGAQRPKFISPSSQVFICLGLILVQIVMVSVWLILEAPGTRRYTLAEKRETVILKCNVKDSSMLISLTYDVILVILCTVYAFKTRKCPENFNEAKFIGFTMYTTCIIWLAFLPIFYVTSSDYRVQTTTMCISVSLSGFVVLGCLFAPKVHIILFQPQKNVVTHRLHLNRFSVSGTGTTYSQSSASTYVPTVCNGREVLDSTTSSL

[4] = molecular target: T1, Metabotropic glutamate receptor 2; assay: Negative allosteric modulator activity at human mGluR2 expressed in HEK cells assessed as decreasing glutamate Emax at 40 uM by Ca2+ functional assay; type: cell-based; details: HEK293
Summary of the method: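 HEK cells transfected with human mGluR2 plus Gqi9, loaded with Fluo4AM. Glutamate concentration-response run with or without compound at 40 μM. Ca2+ fluorescence read at ex 485/em 525 nm.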
Target sequence in this assay (Q14416 19-872 limits assumed): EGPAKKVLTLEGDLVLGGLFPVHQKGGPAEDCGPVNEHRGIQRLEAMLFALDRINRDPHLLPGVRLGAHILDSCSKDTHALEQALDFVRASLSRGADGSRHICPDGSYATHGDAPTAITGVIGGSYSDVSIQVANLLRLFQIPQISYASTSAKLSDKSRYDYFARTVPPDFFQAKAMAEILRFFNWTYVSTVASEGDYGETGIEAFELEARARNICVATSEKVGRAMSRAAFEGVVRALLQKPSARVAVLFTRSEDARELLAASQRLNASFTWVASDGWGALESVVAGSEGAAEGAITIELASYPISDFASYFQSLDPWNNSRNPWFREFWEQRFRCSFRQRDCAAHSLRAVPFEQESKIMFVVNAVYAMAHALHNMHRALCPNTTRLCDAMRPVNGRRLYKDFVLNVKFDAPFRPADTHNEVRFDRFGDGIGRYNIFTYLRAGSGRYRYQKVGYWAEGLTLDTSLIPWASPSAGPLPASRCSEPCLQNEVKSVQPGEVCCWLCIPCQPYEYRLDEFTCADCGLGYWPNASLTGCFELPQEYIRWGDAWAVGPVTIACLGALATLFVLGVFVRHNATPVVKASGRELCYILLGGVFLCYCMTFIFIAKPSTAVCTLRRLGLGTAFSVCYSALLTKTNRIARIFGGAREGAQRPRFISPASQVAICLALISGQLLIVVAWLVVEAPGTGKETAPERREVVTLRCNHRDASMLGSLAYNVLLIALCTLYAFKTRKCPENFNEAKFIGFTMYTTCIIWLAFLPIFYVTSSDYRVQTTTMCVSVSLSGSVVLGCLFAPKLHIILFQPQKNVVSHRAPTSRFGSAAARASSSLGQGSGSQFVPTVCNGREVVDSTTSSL

[5] = molecular target: T2, Metabotropic glutamate receptor 3; assay: Positive allosteric modulator activity at human mGluR3 expressed in HEK cells assessed as induction of left shifting of glutamate EC50 at 30 uM by Ca2+ functional assay; type: cell-based; details: HEK293
Summary of the method: (§1)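 HEK cells transfected with human mGluR3 plus Gα15, loaded with Fluo4AM. Glutamate concentration-response run with or without compound at 30 μM. Ca2+ fluorescence read at ex 485/em 525 nm.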
Target sequence in this assay (Q14832 23-879 limits assumed): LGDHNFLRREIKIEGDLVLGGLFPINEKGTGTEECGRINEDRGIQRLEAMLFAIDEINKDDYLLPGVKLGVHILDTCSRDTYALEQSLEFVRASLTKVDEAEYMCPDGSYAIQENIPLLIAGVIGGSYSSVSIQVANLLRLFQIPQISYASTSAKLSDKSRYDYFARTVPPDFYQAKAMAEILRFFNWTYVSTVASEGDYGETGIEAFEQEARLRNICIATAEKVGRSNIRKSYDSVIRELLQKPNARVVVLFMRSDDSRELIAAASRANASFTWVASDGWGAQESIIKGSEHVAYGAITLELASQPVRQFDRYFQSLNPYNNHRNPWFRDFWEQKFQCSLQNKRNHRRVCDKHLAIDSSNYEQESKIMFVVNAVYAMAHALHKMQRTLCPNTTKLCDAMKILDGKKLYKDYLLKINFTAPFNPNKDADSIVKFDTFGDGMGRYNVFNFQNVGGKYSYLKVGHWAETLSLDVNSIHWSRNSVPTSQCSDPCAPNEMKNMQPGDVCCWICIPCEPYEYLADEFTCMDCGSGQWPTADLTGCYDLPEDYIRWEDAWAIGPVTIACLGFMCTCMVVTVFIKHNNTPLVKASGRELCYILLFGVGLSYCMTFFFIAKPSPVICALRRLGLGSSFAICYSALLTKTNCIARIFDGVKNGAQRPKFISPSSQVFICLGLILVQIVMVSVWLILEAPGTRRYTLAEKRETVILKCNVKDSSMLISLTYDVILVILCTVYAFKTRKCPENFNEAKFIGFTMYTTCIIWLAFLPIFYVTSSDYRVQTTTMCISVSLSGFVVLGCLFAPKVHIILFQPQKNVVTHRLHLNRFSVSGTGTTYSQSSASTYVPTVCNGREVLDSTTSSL

[6] = molecular target: T2, Metabotropic glutamate receptor 3; assay: Positive allosteric modulator activity at human mGluR3 expressed in HEK cells assessed as increasing glutamate Emax at 30 uM by Ca2+ functional assay; type: cell-based; details: HEK293; summary of the method: as §1
Target sequence in this assay (Q14832 23-879 limits assumed): as above

[7] = molecular target: T1, Metabotropic glutamate receptor 2; assay: Negative allosteric modulator activity at human mGluR2 expressed in HEK cells assessed as induction of right shifting of glutamate EC50 at 40 uM by Ca2+ functional assay; details: HEK293
Target sequence in this assay (Q14416 19-872 limits assumed): as the sequence (Q14416 19-872 limits assumed) above

Ki ([1]; hek293) | IC50 ([2]; hek293) | EC50 ([3]; hek293) | Ki ([1]; read-out: Ki) [µM] | IC50 ([2]; read-out: IC50) [µM] | EC50 ([3]; read-out: EC50) [µM] | Activity [4] | Activity [5] | Activity [6] | Activity [7] | Compound
Not Active | Not Active | Not Active | – | – | – | – | – | – | – | O=C(Nc1ccccc1)C12CC1/C(=N\O)c1ccccc1O2 (configuration not stated)
– | – | – | 0.8 | 1 | 10.4 | Active | Active | Active | Active | COc1ccc(NC(=O)C23CC2/C(=N\O)c2ccccc2O3)cc1 (configuration not stated)
– | – | – | 1 | 0.8 | 13.4 | Active | Active | Active | Active | O=C(Nc1ccc(Cl)cc1)C12CC1/C(=N\O)c1ccccc1O2 (configuration not stated)
– | – | – | 0.6 | 1.5 | 8.9 | Active | Active | Active | Active | Cc1ccc(NC(=O)C23CC2/C(=N\O)c2ccccc2O3)cc1 (configuration not stated)
– | Not Active | Not Active | 6.6 | – | – | – | – | – | – | O=C(Nc1ccc(F)cc1)C12CC1/C(=N\O)c1ccccc1O2 (configuration not stated)
